Experimental data as given in ChEMBL document CHEMBL5260803, “Discovery of Novel, Orally Bioavailable β-Amino Acid Azaindole Inhibitors of Influenza PB2” (ACS Med Chem Lett, 2017).

Key:
Type in all cases: functional, organism-based
Influenza A virus [1] = assay: Antiviral activity against oseltamivir resistant Influenza A virus A/Georgia/20/2006 (H1N1) infected in MDCK cells incubated for 72 hrs by cell protection assay
Summary of the method: (§1)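 MDCK cells incubated with test compound and influenza A virus for 72 h. EC50 is the concentration giving 50% cell protection, reported as the mean of N=3. Oseltamivir resistant or sensitive status was assigned by externally validated phenotypic or genetic analysis.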

Influenza A virus [2] = assay: Antiviral activity against oseltamivir resistant Influenza A virus A/Texas/48/2009 (H1N1) infected in MDCK cells incubated for 72 hrs by cell protection assay; summary of the method: as §1
Influenza A virus [3] = assay: Antiviral activity against oseltamivir resistant Influenza A virus A/Texas/12/2007 (H3N2) infected in MDCK cells incubated for 72 hrs by cell protection assay; summary of the method: as §1

CC(C)(C)[C@@H](CC(=O)O)Nc1nc(-c2c[nH]c3ncc(F)cc23)ncc1F
EC50 (Influenza A virus [1]): 2 nM | EC50 (Influenza A virus [2]): 2 nM | EC50 (Influenza A virus [3]): 30 nM
